Rows were chosen to be rich in hits. Some 4% of all compounds tested hit in one or more screens of this group.
KCC2 mod = modulates chloride dependent transport by human KCC2 | Q9H2X9 | KCC2 cells, thallium flux FluoZin-2 fluorescence | B-score of Tl+ flux slope (higher = more flux/activation; lower = inhibition) at 10 µM | actives 2.2% (n = 190,000);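 active = thallium flux slope and its plate-corrected score both differing from the plate sample mean at a set confidence after two filtering rounds, in either direction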;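 note: slope of fluorescence scaled to starting intensity during 10 to 20 s after thallium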
Target sequence (Q9H2X9 whole entry, looked up): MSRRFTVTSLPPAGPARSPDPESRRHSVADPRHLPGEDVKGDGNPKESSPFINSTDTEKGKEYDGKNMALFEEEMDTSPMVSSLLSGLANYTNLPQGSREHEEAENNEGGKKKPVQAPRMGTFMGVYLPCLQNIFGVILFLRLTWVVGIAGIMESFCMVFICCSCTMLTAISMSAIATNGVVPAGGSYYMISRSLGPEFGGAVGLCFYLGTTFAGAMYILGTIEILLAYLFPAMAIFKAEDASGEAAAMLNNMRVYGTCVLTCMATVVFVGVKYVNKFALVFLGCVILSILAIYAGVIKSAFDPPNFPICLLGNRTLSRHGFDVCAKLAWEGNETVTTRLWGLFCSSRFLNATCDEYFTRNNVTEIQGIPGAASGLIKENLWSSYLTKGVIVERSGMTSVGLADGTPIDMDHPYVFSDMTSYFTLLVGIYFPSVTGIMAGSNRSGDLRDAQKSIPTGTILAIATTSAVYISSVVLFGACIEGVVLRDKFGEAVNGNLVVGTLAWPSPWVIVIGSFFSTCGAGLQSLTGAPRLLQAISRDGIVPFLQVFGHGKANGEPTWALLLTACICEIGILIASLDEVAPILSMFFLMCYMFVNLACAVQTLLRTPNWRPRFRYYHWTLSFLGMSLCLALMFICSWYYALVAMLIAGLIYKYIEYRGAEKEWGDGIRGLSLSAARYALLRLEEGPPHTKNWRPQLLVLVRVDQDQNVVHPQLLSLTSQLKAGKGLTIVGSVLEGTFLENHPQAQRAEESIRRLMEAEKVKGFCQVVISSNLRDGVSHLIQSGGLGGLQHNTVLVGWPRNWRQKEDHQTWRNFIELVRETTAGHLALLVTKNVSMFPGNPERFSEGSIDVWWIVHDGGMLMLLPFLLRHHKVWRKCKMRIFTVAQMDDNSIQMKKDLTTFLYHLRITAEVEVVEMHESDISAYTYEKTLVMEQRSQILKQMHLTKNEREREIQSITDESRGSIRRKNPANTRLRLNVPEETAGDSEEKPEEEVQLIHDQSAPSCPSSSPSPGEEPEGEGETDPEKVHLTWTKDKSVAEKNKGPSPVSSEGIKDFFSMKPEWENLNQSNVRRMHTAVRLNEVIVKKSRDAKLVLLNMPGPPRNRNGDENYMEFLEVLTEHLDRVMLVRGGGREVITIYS
WT yeast gro inh = growth inhibition of WT yeast, mitochondrial fusion screen | mitochondrial fusion phenotypic screen, WT strain | inhibition, % at 10 µM | actives 2.1% (n = 190,000); in the data active = inhibition above about 58%; tested in S. cerevisiae
MT stabilize HCS = stabilizes microtubules in HeLa cells | actives 0.83% (n = 200,000) | AID 2205 | % tubulin-high responders, % at 10 µM | HeLa tubulin immunostaining HCS, 24 h; share of cells brighter than vehicle mean+2SD;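 active = plate Z-score above 3 for both tubulin-high and condensed-nucleus cell shares, with cell loss under 80%, at 10 µM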;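 note: anti alpha tubulin signal scored within the nucleus-defined area of each cell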
bCat nuc transl = alters nuclear translocation of beta-catenin in HeLa cells. nuclear translocation activity, % at 5 µM. actives 0.3% (n = 190,000). AID 1665. immunofluorescence imaging;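 active = nuclear translocation activity above 50% at 5 µM, with a well cell count of 50 or more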;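 note: per-cell ratio of nuclear to cytoplasmic median beta-catenin stain intensity; plate controls were DMSO negative control for no effect and GSK-3 inhibitor IX positive control for full effect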
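Test system: HeLa cells, endogenous beta-catenin; Compound: single 5 µM dose plus 0.02–20 µM confirmation series; Times: compound exposure 24 h at 37°C; Signal: fluorescence imaging of beta-catenin antibody stain plus DAPI; Read-out: % activation, nuclear-to-cytoplasmic median beta-catenin signal ratio per cell.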
Pf gamet viab = inhibitors of late stage P. falciparum gametocyte viability; P. falciparum stage V gametocytes, ATP luminescence, 24 h; inhibition, % at 10.9 µM; actives 0.065% (n = 150,000);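 active = inhibition above the mean plus 3 SD of compounds within the control limits, set per campaign, cut at about 38% in these data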;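 note: 0% = DMSO wells and 100% = medium only without gametocytes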
* marks the source's active call; other numbers are inactive results; i = inactive; . = no result shown.

SMILES | KCC2 mod | WT yeast gro inh | MT stabilize HCS | bCat nuc transl | Pf gamet viab
Cc1ccc(/C=C/C(=O)OCn2nnc3ccccc3c2=O)o1 | 0.014 | . | . | 0 | 22
CC(=O)SCC(Cc1ccccc1)C(=O)NCC(=O)OCc1ccccc1 (stereo unspecified) | -4.2* | 14 | . | 0 | .
O=C(N/N=C/c1cc(Cl)cc(Cl)c1O)c1ccncc1 | i | . | . | -2 | -28
O=[N+]([O-])c1cccc(-c2noc(COc3ccccc3)n2)c1 | 0.048 | -8 | 5 | -1 | 12
COC(=O)Cc1c(C)c2ccc(OCC(C)=O)c(C)c2oc1=O | 1.2 | -9 | 4 | 1 | -24
O=C(C1=C[C@@H](c2csc3ccccc23)C[C@@H](OCc2ccc(CO)cc2)O1)N1CCN(Cc2ccccc2)CC1 | 0.43 | 94* | 4 | -4 | .
Cc1ccc(C)c(NC(=S)N=Nc2c(O)n(C)c3ccc(S(=O)(=O)N4CCOCC4)cc23)c1 | 5.7* | 28 | 3 | -2 | -24
Cc1nn2cc(-c3cccc(Cl)c3)cnc2c1Cl | 0.11 | -7 | 20* | 70* | -17
Cn1nc(-c2ccccn2)nc2c(=O)n(C)c(=O)nc1-2 | 0.26 | . | . | . | 1
COc1cc(C(=O)NCCOc2cc(C)cc(C)c2)c(Br)c(OC)c1OC | -0.68 | 23 | 44* | 4 | -14
O=S(=O)(Oc1ccccc1N1CCCCC1)c1ccccc1 | -0.87 | . | . | -2 | 11
COc1cc(C(C(=O)NC(C)(C)C)N(Cc2ccccc2)C(=O)c2cnccn2)cc(OC)c1OC (stereo unspecified) | 0.64 | -1 | 4 | -3 | .
CCOc1ccc(C2CC(=O)NC3=C2C(=O)CCC3)cc1 (stereo unspecified) | . | -8 | 3 | -2 | 18
COc1ccc(NC(=O)COc2ccccc2)cc1NC(=O)c1ccco1 | . | . | . | . | -3
CSc1ccc(CN2CCSCC2)cc1 | . | . | . | . | -9
COc1ccc(S(=O)(=O)Nc2cccc(-c3ccc4nncn4n3)c2)cc1F | . | 2 | 30* | 3 | -3
COc1ccc([N+](=O)[O-])cc1COc1cc(C)cc2oc(=O)cc(-c3ccccc3)c12 | . | -4 | 18* | -5 | 11
COc1ccc(-c2nnc(NC(=O)c3ccc(S(=O)(=O)N4COCC4(C)C)cc3)o2)cc1 | 8.2* | 4 | 4 | -2 | 4
COc1ccc(NC(=O)CCCN2C(=O)CCC2=O)cc1Cl | 0.63 | 8 | 3 | 1 | -12
O=C(c1cccc(F)c1)N1CCN(c2cccc(Cl)c2)CC1 | . | 22 | 21* | . | 18
Cc1ccc(C2=NC3(CCCCC3)N=C2SCC(=O)Nc2ccc3c(c2)OCCO3)cc1 | 0.83 | 52 | 6 | 1 | .
COc1ccc(/C=N/NC(=O)c2cccnc2)cc1COc1ccc([N+](=O)[O-])c(C)c1 | -1 | . | . | 82* | 14
CCOCCOC(=O)c1[nH]c2c(c1C)C(=O)CC(c1cccs1)C2 (stereo unspecified) | 0.93 | 5 | 13 | 63* | -2
CC(=O)NC/C(C)=N\Nc1ccc([N+](=O)[O-])cc1 | -0.28 | 78* | 1 | 0 | 12
CCN(CC)C(=O)CSc1nnc(COc2ccccc2)n1N | -0.057 | -1 | 2 | 2 | -3
SMILES | KCC2 mod | WT yeast gro inh | MT stabilize HCS | bCat nuc transl | Pf gamet viab
CCOC(=O)c1c(-n2cnnn2)sc2c1CCCC2 | -2.8 | . | . | -1 | 17
COc1ccc(C(=O)OCCCc2cc3ccccc3c(=O)o2)cc1 | . | . | . | . | -40
Cc1ccc(NC(=O)CSc2nc3ccccc3c3nc4ccccc4n23)cc1 | . | 6 | 33* | 148* | .
CCn1c(SCC(=O)Nc2c(C#N)cnn2-c2ccccc2)nnc1-c1cccs1 | -0.34 | . | . | -1 | -29
Cc1ccc2nc(N(CCCN(C)C)C(=O)c3ccc(Br)s3)sc2c1 | -0.0082 | 90* | 2 | 0 | -1
CC(=O)N(Cc1cc(=O)[nH]c2ccccc12)c1cccc(C)c1 | . | 65* | 2 | -2 | .
Cc1ccc(NC(=O)c2ccc(Nc3c([N+](=O)[O-])cc([N+](=O)[O-])cc3[N+](=O)[O-])cc2)cc1 | 0.36 | 60* | 9 | 2 | 5
CCNc1nc(NC(C)(C)C)nc(N2CCCCC2)n1 | -0.44 | 78* | 2 | 1 | .
Cc1cc(C)n(-c2cccc(Cl)c2C#N)n1 | -0.33 | . | . | 0 | -3
CCOc1ccc(S(=O)(=O)Nc2cc(OC)ccc2OC)cc1 | -0.54 | 5 | 11 | 52* | .
Fc1ccc(NC(=S)NCCc2ccc(Cl)cc2)cc1 | -1.5 | 57 | 3 | 5 | 5

Screening data: PubChem BioAssay, several laboratories
